Results: article PMC4775349 (Chemical communications (Cambridge, England), 2016)

Target: T1, His6-Te2FT (Thermosynechococcus vestitus, UniProt Q8DK72)
T1 sequence (Q8DK72 1-293): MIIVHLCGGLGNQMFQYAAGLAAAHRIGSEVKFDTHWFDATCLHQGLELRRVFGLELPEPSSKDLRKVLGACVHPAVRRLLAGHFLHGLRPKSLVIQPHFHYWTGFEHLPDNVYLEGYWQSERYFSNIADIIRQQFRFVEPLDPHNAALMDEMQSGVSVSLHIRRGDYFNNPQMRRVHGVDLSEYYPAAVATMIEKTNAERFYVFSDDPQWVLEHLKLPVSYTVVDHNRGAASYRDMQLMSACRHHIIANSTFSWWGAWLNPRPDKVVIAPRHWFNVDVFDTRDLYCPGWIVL
Assay: HPLC-based fucosyltransferase kinetics
Assay type: biochemical
Conditions: α1–2-fucosyltransferase activity; acceptor; donor GDP-fucose
In short: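 Enzyme is N-His6-tagged Te2FT from the pET15b vector, expressed in E. coli at 16 °C for 20 h with shaking at 120 rpm. It was purified on a Ni2+ column and quantified by bicinchoninic acid assay. Apparent kinetic parameters (kcat, KM, kcat/KM) were determined for α1–2-fucosyltransferase activity. The acceptor was Galβ1–3GlcNAcβ2AA and the donor was GDP-fucose.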

Km: 790 ± 110 µM
Substance: Galβ1–3GlcNAcβ2AA
